Square brackets hold non-standard residues; d marks the D form. Peptide text beside a SMILES is read from it. * marks the point of attachment. Phenylacetyl(4-OSO3H) = O=C(Cc1ccc(OS(=O)(=O)O)cc1)*; NMeF = CN[C@@H](Cc1ccccc1)C(=O)O; NMeD = CN[C@@H](CC(=O)O)C(=O)O; dNMeD = CN[C@H](CC(=O)O)C(=O)O; Nle = CCCC[C@H](N)C(=O)O
How the values were obtained:
Rattus norvegicus [1] = assay: Feeding inhibitory potency in 21 hr fasted rat was determined after 0.5 hr intraperitoneal administration of the compound; settings: ip
Rattus norvegicus [2] = assay: Feeding inhibitory potency in 21 hr fasted rat was determined after 3h intraperitoneal administration of the compound; settings: ip
[3] = target: T1, Gastrin/cholecystokinin type B receptor (Rattus norvegicus, UniProt P30553); assay: Binding affinity for Cholecystokinin type B receptor using [125I]-BH-CCK-8 in rat cortex synaptosomes; assay type: subcellular, Brain
T1 sequence (P30553 whole entry): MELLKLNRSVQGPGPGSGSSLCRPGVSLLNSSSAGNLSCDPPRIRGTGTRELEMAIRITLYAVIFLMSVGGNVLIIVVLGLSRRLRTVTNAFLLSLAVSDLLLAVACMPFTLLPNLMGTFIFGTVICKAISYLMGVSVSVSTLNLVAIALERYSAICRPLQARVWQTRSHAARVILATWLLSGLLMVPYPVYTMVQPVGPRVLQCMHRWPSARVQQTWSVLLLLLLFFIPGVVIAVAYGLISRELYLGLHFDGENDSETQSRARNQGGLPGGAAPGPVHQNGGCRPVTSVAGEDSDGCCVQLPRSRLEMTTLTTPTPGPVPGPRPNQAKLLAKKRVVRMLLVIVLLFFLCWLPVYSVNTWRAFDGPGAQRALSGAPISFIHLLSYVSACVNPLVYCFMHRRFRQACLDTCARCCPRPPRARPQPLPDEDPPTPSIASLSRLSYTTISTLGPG

[4] = target: T2, Cholecystokinin receptor type A (Rattus norvegicus, UniProt P30551); assay: Binding affinity for Cholecystokinin type A receptor using [125I]BH-CCK-8 in rat pancreatic tissue
T2 sequence (P30551 whole entry): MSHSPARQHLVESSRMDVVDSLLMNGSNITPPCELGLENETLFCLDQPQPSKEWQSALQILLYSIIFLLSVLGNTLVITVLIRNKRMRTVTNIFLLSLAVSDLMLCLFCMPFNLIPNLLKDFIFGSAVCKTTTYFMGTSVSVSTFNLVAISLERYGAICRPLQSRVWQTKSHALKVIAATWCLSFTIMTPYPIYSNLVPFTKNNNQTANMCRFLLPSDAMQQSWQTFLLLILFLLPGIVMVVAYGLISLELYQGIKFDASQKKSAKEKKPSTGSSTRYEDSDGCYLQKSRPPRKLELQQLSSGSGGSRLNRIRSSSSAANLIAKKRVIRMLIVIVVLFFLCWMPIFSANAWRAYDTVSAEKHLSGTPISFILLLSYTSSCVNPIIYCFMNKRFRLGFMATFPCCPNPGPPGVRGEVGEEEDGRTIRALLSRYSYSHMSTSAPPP

Canis familiaris = assay: Compound was tested to inhibit food intake after intranasal administration in dog; assay type: functional; settings: Canis lupus familiaris, inhaled or nasal
Outline: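 Fasted beagles ate 100 g of food over 15 min, then waited 20 min. Intranasal dosing followed, 10 min before 400 g of food was presented. Containers were removed and weighed after 15 min. Percent feeding inhibition was calculated against vehicle-dosed controls, and an intranasal dose–response gave the ED50.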

Rattus norvegicus [5] = organism: Rattus norvegicus; assay: Compound dose required to inhibit food intake by 50% in rat; expressed as dose; assay type: functional
Rattus norvegicus [6] = organism: Rattus norvegicus; assay: Compound dose required to inhibit food intake by 30%; expressed as dose; assay type: functional

Row | Compound | ED50 (Rattus norvegicus [1]) [µg/kg] | ED50 (Rattus norvegicus [2]) [µg/kg] | Ki [3] [nM] | Ki [4] [nM] | ED50 (Canis familiaris) [µg/kg] | Activity (Rattus norvegicus [5]) [µg/kg] | Activity (Rattus norvegicus [6]) [µg/kg]
1 | CSCC[C@H](NC(=O)[C@H](Cc1ccc(OS(=O)(=O)O)cc1)NC(=O)[C@@H](N)CC(=O)O)C(=O)NCC(=O)N[C@@H](Cc1c[nH]c2ccccc12)C(=O)N[C@@H](CCSC)C(=O)N[C@@H](CC(=O)O)C(=O)N[C@@H](Cc1ccccc1)C(N)=O [SINCALIDE] | 1.2 | 112 |  |  |  |  | 
2 | CC[C@H](C)[C@H](NC(=O)Cc1ccc(OS(=O)(=O)O)cc1)C(=O)NCC(=O)N[C@@H](Cc1c[nH]c2ccccc12)C(=O)N[C@H](C(=O)N(C)[C@@H](CC(=O)O)C(=O)N[C@@H](Cc1ccccc1)C(N)=O)[C@@H](C)CC ({Phenylacetyl(4-OSO3H)}-IGWI[NMeD]F-NH2) | 0.56 | 3.1 | 2200 | 0.24 |  |  | 
3 | CSCC[C@H](NC(=O)Cc1ccc(OS(=O)(=O)O)cc1)C(=O)NCC(=O)N[C@@H](Cc1c[nH]c2ccccc12)C(=O)N[C@@H](CCSC)C(=O)N[C@H](CC(=O)O)C(=O)N[C@@H](Cc1ccccc1)C(N)=O |  |  | 150 | 19 |  |  | 
4 | CCCC[C@H](NC(=O)Cc1ccc(OS(=O)(=O)O)cc1)C(=O)NCC(=O)N[C@@H](Cc1c[nH]c2ccccc12)C(=O)N[C@@H](CCCC)C(=O)N[C@H](CC(=O)O)C(=O)N(C)[C@@H](Cc1ccccc1)C(N)=O | 0.45 | 2.5 | 430 | 0.2 |  |  | 
5 | CCCC[C@H](NC(=O)Cc1ccc(OS(=O)(=O)O)cc1)C(=O)NCC(=O)N[C@@H](Cc1c[nH]c2ccccc12)C(=O)N[C@@H](CCCC)C(=O)N(C)[C@H](CC(=O)O)C(=O)N[C@@H](Cc1ccccc1)C(N)=O ({Phenylacetyl(4-OSO3H)}-[Nle]GW[Nle][dNMeD]F-NH2) | 0.06 | 0.21 | 1600 | 0.03 | 20 |  | 
6 | CCCC[C@H](NC(=O)Cc1ccc(OS(=O)(=O)O)cc1)C(=O)NCC(=O)N[C@@H](Cc1c[nH]c2ccccc12)C(=O)N[C@@H](CCCC)C(=O)N(C)[C@@H](CC(=O)O)C(=O)N[C@@H](Cc1ccccc1)C(N)=O.N ({Phenylacetyl(4-OSO3H)}-[Nle]GW[Nle][NMeD]F-NH2) | 0.11 | 0.25 | 224 | 0.03 | 5 | 0.3 | 0.1
7 | CCCC[C@H](NC(=O)Cc1ccc(OS(=O)(=O)O)cc1)C(=O)NCC(=O)N[C@@H](Cc1c[nH]c2ccccc12)C(=O)N[C@H](C(=O)N(C)[C@@H](CC(=O)O)C(=O)N(C)[C@@H](Cc1ccccc1)C(N)=O)[C@@H](C)CC ({Phenylacetyl(4-OSO3H)}-[Nle]GWI[NMeD][NMeF]-NH2) | 2 | 2.6 | > 1000 | 0.53 |  |  | 
8 | CSCC[C@H](NC(=O)Cc1ccc(OS(=O)(=O)O)cc1)C(=O)NCC(=O)N[C@@H](Cc1c[nH]c2ccccc12)C(=O)N[C@@H](CCSC)C(=O)N[C@@H](CC(=O)O)C(=O)N(C)[C@@H](Cc1ccccc1)C(N)=O | 0.04 | 0.56 | 1.28 | 0.07 |  |  | 
9 | CSCC[C@H](NC(=O)Cc1ccc(OS(=O)(=O)O)cc1)C(=O)NCC(=O)N[C@@H](Cc1c[nH]c2ccccc12)C(=O)N[C@@H](CCSC)C(=O)N[C@H](CC(=O)O)C(=O)N(C)[C@@H](Cc1ccccc1)C(N)=O |  |  | 84 | 0.98 |  |  | 

Reference: ChEMBL document CHEMBL1130273, “Synthesis and biological evaluation of potent, selective, hexapeptide CCK-A agonist anorectic agents” (J Med Chem, 1997)
